ChEMBL document CHEMBL1151762, “5-(1-Acetoxyvinyl)-cycloSaligenyl-2',3'-dideoxy-2',3'- didehydrothymidine monophosphates, a second type of new, enzymatically activated cycloSaligenyl pronucleotides” (J Med Chem, 2008)

Assays:
[1] = Chemical stability assessed as half life of hydrolysis in RPMI-1640 culture medium at pH 7.6 in presence 10% heat-inactivated fetal calf serum; format: physicochemical
In short: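 RPMI-1640 with 10% heat-inactivated fetal calf serum, pH 7.6 (the antiviral test medium), used in place of cell extract and run by the same HPLC procedure. Half-life is taken from disappearance of the triester.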

[2] = Cytotoxicity against human wild type CEM/0 cells; format: cell-based; conditions: CCRF-CEM
In short: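 Wild-type CEM cells; cytostatic activity reported as the 50% cytostatic concentration.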

[3] = tested on: Human immunodeficiency virus 2; assay: Antiviral activity against HIV2 replication in human thymidine kinase deficient CEM cells assessed as virus-induced cytopathic effect; format: functional, organism-based; conditions: Human immunodeficiency virus 2, CCRF-CEM
In short: (§1)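 CEM T-lymphocyte cultures (wild-type CEM/0 or thymidine kinase-deficient CEM/TK-) infected with HIV-1 or HIV-2; read-out is virus-induced cytopathic effect (giant cell formation). EC50 = 50% effective concentration, given as the mean of two to three independent experiments.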

[4] = Chemical stability assessed as half life of hydrolysis in 25 mM phosphate buffer at pH 7.3; format: physicochemical
In short: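 Triesters incubated at pH 7.3 in aqueous 25 mM phosphate buffer and followed by HPLC. Half-life is taken from disappearance of the triester.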

[5] = tested on: Human immunodeficiency virus 1; assay: Antiviral activity against HIV1 replication in human wild type CEM/0 cells assessed as virus-induced cytopathic effect; format: functional, organism-based; conditions: Human immunodeficiency virus 1, CCRF-CEM; in short: as §1
[6] = tested on: Human immunodeficiency virus 2; assay: Antiviral activity against HIV2 replication in human wild type CEM/0 cells assessed as virus-induced cytopathic effect; format: functional, organism-based; conditions: Human immunodeficiency virus 2, CCRF-CEM; in short: as §1
[7] = Chemical stability assessed as half life of hydrolysis in CEM cell extracts at pH 6.9; format: physicochemical, CCRF-CEM; conditions: human
In short: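 T-lymphocyte CEM cell extracts at pH 6.9, analysed by HPLC. Half-life is taken from disappearance of the triester.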

Structure (SMILES)	half-life [1]	CC50 [2]	EC50 [3]	half-life [4]	EC50 [5]	EC50 [6]	half-life [7]
CC(=O)c1cc(C)c2c(c1)COP(=O)(OC[C@@H]1C=C[C@H](n3cc(C)c(=O)[nH]c3=O)O1)O2 (some centres not stated)	1 h	96000 nM	36000 nM	0.75 h	540 nM	2200 nM	
CC(=O)c1cc2c(c(C(C)(C)C)c1)O[P@](=O)(OC[C@@H]1C=C[C@H](n3cc(C)c(=O)[nH]c3=O)O1)OC2	3.2 h	56000 nM	550 nM	2.3 h	180 nM	510 nM	
Cc1cn([C@H]2C=C[C@@H](COP3(=O)OCc4cc(C=O)cc(C(C)(C)C)c4O3)O2)c(=O)[nH]c1=O (some centres not stated)		33000 nM	15000 nM				
CC(=O)OC(OC(C)=O)c1cc2c(c(C(C)(C)C)c1)O[P@](=O)(OC[C@@H]1C=C[C@H](n3cc(C)c(=O)[nH]c3=O)O1)OC2		17000 nM	290 nM				
Cc1cn([C@H]2C=C[C@@H](CO[P@]3(=O)OCc4cc(C=O)cc(C(C)(C)C)c4O3)O2)c(=O)[nH]c1=O		27000 nM	2600 nM				
CC(=O)OC(OC(C)=O)c1cc2c(c(C(C)(C)C)c1)OP(=O)(OC[C@@H]1C=C[C@H](n3cc(C)c(=O)[nH]c3=O)O1)OC2 (some centres not stated)		19000 nM	780 nM				
C=C(OC(C)=O)c1cc2c(c(C(C)(C)C)c1)O[P@](=O)(OC[C@@H]1C=C[C@H](n3cc(C)c(=O)[nH]c3=O)O1)OC2	7.6 h	20000 nM	270 nM	13.5 h	210 nM	800 nM	2.4 min
C=C(OC(C)=O)c1cc(C)c2c(c1)COP(=O)(OC[C@@H]1C=C[C@H](n3cc(C)c(=O)[nH]c3=O)O1)O2 (some centres not stated)	1.8 h	18000 nM	730 nM	6.1 h	180 nM	400 nM	4.2 min
CC(=O)c1cc2c(c(C(C)(C)C)c1)OP(=O)(OC[C@@H]1C=C[C@H](n3cc(C)c(=O)[nH]c3=O)O1)OC2 (some centres not stated)	2.5 h	49000 nM	1700 nM	2.3 h	450 nM	870 nM	
CC(=O)c1ccc2c(c1)COP(=O)(OC[C@@H]1C=C[C@H](n3cc(C)c(=O)[nH]c3=O)O1)O2 (some centres not stated)	0.6 h	148000 nM	> 50000 nM	0.3 h	1300 nM	3000 nM	
Cc1cn([C@H]2C=C[C@@H](CO[P@@]3(=O)OCc4cc(C=O)cc(C(C)(C)C)c4O3)O2)c(=O)[nH]c1=O		41000 nM	10000 nM				
C=C(OC(C)=O)c1ccc2c(c1)COP(=O)(OC[C@@H]1C=C[C@H](n3cc(C)c(=O)[nH]c3=O)O1)O2 (some centres not stated)	1 h	111000 nM	> 50000 nM	1.4 h	650 nM	800 nM	7.8 min
C=C(OC(C)=O)c1cc2c(c(C(C)(C)C)c1)OP(=O)(OC[C@@H]1C=C[C@H](n3cc(C)c(=O)[nH]c3=O)O1)OC2 (some centres not stated)	5.2 h	49000 nM	1700 nM	12.3 h	470 nM	880 nM	2.4 min
C=C(OC(C)=O)c1cc2c(c(C(C)(C)C)c1)O[P@@](=O)(OC[C@@H]1C=C[C@H](n3cc(C)c(=O)[nH]c3=O)O1)OC2	3.7 h	67000 nM	1700 nM	11.3 h	470 nM	1100 nM	2.4 min
Cc1cn([C@H]2C=C[C@@H](CO[P@]3(=O)OCc4cc(C(OC(=O)C(C)C)OC(=O)C(C)C)cc(C(C)(C)C)c4O3)O2)c(=O)[nH]c1=O		14000 nM	1400 nM				
CC(=O)OC(OC(C)=O)c1cc2c(c(C(C)(C)C)c1)O[P@@](=O)(OC[C@@H]1C=C[C@H](n3cc(C)c(=O)[nH]c3=O)O1)OC2		51000 nM	3900 nM				
CC(=O)c1cc2c(c(C(C)(C)C)c1)O[P@@](=O)(OC[C@@H]1C=C[C@H](n3cc(C)c(=O)[nH]c3=O)O1)OC2	2 h	64000 nM	2800 nM	2.3 h	750 nM	1200 nM	
Cc1cn([C@H]2C=C[C@@H](CO)O2)c(=O)[nH]c1=O [STAVUDINE]		220000 nM	69000 nM		850 nM	1100 nM	
Cc1cn([C@H]2C=C[C@@H](CO[P@@]3(=O)OCc4cc(C(OC(=O)C(C)C)OC(=O)C(C)C)cc(C(C)(C)C)c4O3)O2)c(=O)[nH]c1=O		40000 nM	3600 nM				
Cc1cn([C@H]2C=C[C@@H](COP3(=O)OCc4cc(C(OC(=O)C(C)C)OC(=O)C(C)C)cc(C(C)(C)C)c4O3)O2)c(=O)[nH]c1=O (some centres not stated)		20000 nM	2400 nM				
